In the library only some 2.4% were active in any assay of this set; here they are far more common.
LMPTP block: LMPTP phosphatase inhibitors, primary screen, biochemical, fluorescence intensity, uHTS; inhibition, % at 20 µM; 0.22% of 360,000 active; Low molecular weight phosphotyrosine protein phosphatase (Homo sapiens), P24666; recombinant LMPTP-A, OMFP fluorogenic substrate;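 active means compounds that cut the enzyme signal by at least half of the control window in the single-dose screen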
Target sequence (P24666 whole entry, looked up): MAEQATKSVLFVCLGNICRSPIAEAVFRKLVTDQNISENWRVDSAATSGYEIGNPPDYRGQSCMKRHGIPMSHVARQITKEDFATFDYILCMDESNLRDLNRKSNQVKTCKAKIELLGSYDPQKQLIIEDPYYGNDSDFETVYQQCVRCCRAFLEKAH
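Assay system: LMPTP-A enzyme. Input: 0.625 nM LMPTP-A final. Probe or stimulus: 400 µM OMFP. Compound dosing: single 20 µM dose. Schedule: 50 min dark incubation at room temperature. Detection: fluorescence intensity of OMFP turnover product. Read-out: percent inhibition versus substrate-only and uninhibited controls. Benchmarks: no-enzyme low control, uninhibited high control.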
Scp1 inh: Scp-1 phosphatase inhibitors, primary screen, biochemical, colorimetric, uHTS; Carboxy-terminal domain RNA polymerase II polypeptide A small phosphatase 1 (Homo …; Recombinant Scp1, phosphopeptide, malachite green phosphate absorbance; inhibition, % at 20 µM; 0.88% of 340,000 active; AID 493091, 2011;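 active means inhibition above about 50% at 20 µM, limit read from the data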
Target sequence (Q9GZU7 76-261 limits assumed): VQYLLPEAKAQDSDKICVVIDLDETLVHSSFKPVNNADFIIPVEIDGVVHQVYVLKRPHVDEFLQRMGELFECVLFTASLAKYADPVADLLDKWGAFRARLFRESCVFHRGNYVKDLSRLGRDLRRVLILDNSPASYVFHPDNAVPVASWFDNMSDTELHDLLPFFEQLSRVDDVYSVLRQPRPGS
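Material: truncated SCP-1 phosphatase (76-261aa) / Buffer or medium: 50 mM Tris acetate pH 5.5, 0.005% Tween-20, 10 mM MgCl2 / Compound dosing: one concentration, 20 µM, with 1.0% DMSO / Incubation: 45 min room-temperature reaction, 5 min colour, 30 min stabiliser / Detection: colorimetric free-phosphate detection, absorbance 630 nm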
NadD inh: inhibitors of S. aureus NadD, primary screen, biochemical, colorimetric, uHTS | Nicotinate-nucleotide adenylyltransferase NadD (Staphylococcus aureus N315) | purified NadD enzyme, colorimetric absorbance read-out | inhibition, % at 20 µM | 0.78% of 360,000 active; in the data active means inhibition above about 26%
STEP block: STEP phosphatase inhibitors, primary screen, biochemical, fluorescence intensity, uHTS | Tyrosine-protein phosphatase non-receptor type 5 (Homo sapiens), P54829 | recombinant STEP, OMFP fluorogenic substrate | inhibition, % at 20 µM | 0.25% of 360,000 active | AID 588621, 2011;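 active means inhibition at 20 µM, scaled per plate between control wells, above about 37%, limit read from the data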
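System: STEP (striatal-enriched tyrosine phosphatase) enzyme, cell-free; medium: Bis-Tris pH 6.0 buffer with DTT, detergent; dosing: 20 µM, 1% DMSO; times: reaction 20 min, ambient temperature; detection: fluorescence, 480/540 nm; read-out basis: normalized % inhibition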
DNMT1 inh: human DNMT1 methyltransferase inhibitors, primary screen, biochemical, molecular beacon, fluorescence, HinP1I cleavage, uHTS; AID 588458, 2011; inhibition (reported as % activation of signal), % at 10 µM; 0.83% of 360,000 active; DNA (cytosine-5)-methyltransferase 1 (Homo sapiens), P26358; in the data active means inhibition above about 50%
SUMO1 PPI mod: modulators of SUMO1 protein-protein interactions, primary screen, biochemical, uHTS | Small ubiquitin-related modifier 1 (Homo sapiens), P63165 | AID 602429, 2012 | SUMO1 binding to a labelled peptide, TR-FRET, 1 h | inhibition, % at 20 µM | 0.33% of 360,000 active; in the data active means inhibition above about 37%
Target sequence (P63165 whole entry, looked up): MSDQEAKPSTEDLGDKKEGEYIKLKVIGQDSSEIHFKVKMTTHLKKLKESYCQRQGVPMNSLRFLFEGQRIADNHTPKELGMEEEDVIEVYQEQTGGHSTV
DNMT1 inh conf: DNMT1 methyltransferase inhibitor retest, confirmation, biochemical, molecular beacon, fluorescence, single concentration. 8% of 2,300 active. DNMT1 molecular beacon HinP1I cleavage. inhibition, % at 10 µM. shares compounds with DNMT1 inh;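 active means average inhibition of at least 30% in the single-concentration confirmation test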
DNMT1 interf: beacon fluorescence artifact counter-screen; AID 602387; DNMT1 molecular beacon spectral interference counterscreen, fluorescence 485/520; 1% of 2,300 active; shares compounds with DNMT1 inh; activation (fluorescence interference), % at 10 µM;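 active means activation of at least 30% at 10 µM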;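 further: DNMT1 catalytic domain with a HinP1I cleavage step and a FAM/dabcyl DNA beacon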
A number is an active result; . = inactive; / = no result shown.

SMILES | LMPTP block | Scp1 inh | NadD inh | STEP block | DNMT1 inh | SUMO1 PPI mod | DNMT1 inh conf | DNMT1 interf
Cc1ccccc1NC(=O)Cn1nnc(C(=O)NCc2ccco2)c1N | . | . | . | . | . | . | / | /
Cc1ccc(C(=O)NCc2ccco2)o1 | . | . | . | . | . | . | / | /
O=C(O)c1cc([N+](=O)[O-])ccc1-c1ccc([N+](=O)[O-])cc1C(=O)O | . | / | . | . | 61 | . | . | .
COc1ccc(S(=O)(=O)N2CCC(NC(=O)c3ccccc3)CC2)cc1 | . | . | . | . | . | . | / | /
C/C(N)=C(/C#N)C(=O)CSc1ncnc2ccccc12 | . | . | . | . | . | . | / | /
Clc1ccc(-c2cc3nc(NCc4cccc(Cl)c4)ccn3n2)cc1 | . | / | . | . | 79.5 | . | . | .
CCOc1ccc(NC(=O)CNC(=O)c2ccc(OC)cc2)cc1 | . | . | . | . | . | . | / | /
CC(/C=N/n1c(-c2ccncc2)n[nH]c1=S)=C\c1ccco1 | . | . | . | . | 83 | . | . | .
CCOC1=C2[C@@H](CN(S(=O)(=O)c3ccc(C)cc3)[C@H]2c2cccc3ccccc23)[C@H]2C(=O)N(C3CCCCC3)C(=O)[C@H]2C1 | . | / | . | . | . | . | / | /
COc1cc(OC)c(-c2c3cc(O)c(=O)cc-3oc3cc(O)c(O)cc23)cc1OC | . | . | . | . | . | . | / | /
CC1=C(C(=O)Nc2ccccc2)C(c2ccc(C)o2)n2c(s/c(=C/c3ccccc3)c2=O)=N1 (stereo unspecified) | . | . | . | . | 84.3 | . | . | .
COc1ccc(C(C)(C)C)cc1NC(=O)c1ccc2c(c1)SC1=NS(=O)(=O)CCN12 | . | . | . | . | 69 | . | . | .
O=C(Nc1ccc2c(c1)C(=O)NC2=O)c1cc(Cl)ccc1Cl | . | . | . | . | . | . | / | /
O=C(CCCN1C(=O)NC2(CCCC2)C1=O)NCc1ccccc1 | . | . | . | . | . | . | / | /
COc1cccc(OC)c1OC(=O)C1CC(=O)N(c2ccc3c(c2)OCCO3)C1 (stereo unspecified) | . | . | . | . | 53 | . | . | .
O=C(/C=C/[C@H]1O[C@@H](n2ccc(=O)[nH]c2=O)[C@H](O)[C@@H]1O)NCCCc1ccccc1 | . | / | . | . | 80 | . | . | .
Cc1cccc(-c2n[nH]c(=S)n2/N=C/C=C/c2ccco2)c1 | . | . | . | . | 66 | . | . | .
Oc1ccc(F)c2cccnc12 | . | . | . | . | 68 | . | . | .
O=C(N=Nc1c(O)[nH]c2ccccc12)c1ccccc1NS(=O)(=O)c1cccs1 | . | . | . | . | . | . | / | /
O=C(Cc1ccccc1Cl)Nc1ccc(S(=O)(=O)Nc2nccs2)cc1 | . | . | . | . | . | . | / | /
Cc1n[nH]c(C)c1S(=O)(=O)N1CCC(C(=O)Nc2cccc(F)c2)CC1 | . | . | . | . | . | . | / | /
O=C(O)C1CC2C3CC(C(=O)O)C(C3)C2C1 (stereo unspecified) | . | . | . | . | 75 | . | . | .
O=C(COC(=O)c1ccc(S(=O)(=O)Nc2ccccc2)cc1)NC1CCCC1 | . | . | . | . | . | . | / | /
CCOC(=O)N1CCN(Cc2nc(CC3CC3)no2)CC1 | . | . | . | . | 81.6 | . | . | .
CC(=O)Oc1ccccc1C(=O)OCCN=C1NS(=O)(=O)c2ccccc21 | . | . | . | . | . | . | / | /

Compound activity: PubChem, Sanford-Burnham Center for Chemical Genomics
